Experimental data reported in ChEMBL document CHEMBL3856275, “Discovery of Second Generation Reversible Covalent DPP1 Inhibitors Leading to an Oxazepane Amidoacetonitrile Based Clinical Candidate (AZD7986)” (J Med Chem, 2016).

Assays:
[1] = Intrinsic clearance in human liver microsomes at 1 uM after 5 to 40 mins by LC-MS/MS method; assay type: ADME; details: read-out: CLH
[2] = Intrinsic clearance in rat hepatocytes assessed per 10^6 cells at 1 uM after 10 to 90 mins by LC-MS/MS method; assay type: ADME, cell-based, Hepatocyte
[3] = Protein binding in rat plasma at 10 uM after 6 hrs by LC-MS/MS method; assay type: ADME, cell-free; details: read-out: PPB (converted)
[4] = Propionaldehyde reactivity assessed as half life of the compound at pH 7.4 by LC-UV method; assay type: physicochemical
[5] = Apparent permeability across apical to basolateral side in human Caco2 cells at 10 uM after 1 hr by LC-MS method; details: Caco-2
[6] = Apparent permeability across basolateral to apical side in human Caco2 cells at 10 uM after 1 hr by LC-MS method; details: Caco-2
[7] = Intrinsic clearance in human hepatocytes assessed per 10^6 cells at 1 uM after 10 to 90 mins by LC-MS/MS method; assay type: ADME, cell-based, Hepatocyte
[8] = Intrinsic clearance in dog hepatocytes assessed per 10^6 cells at 1 uM after 10 to 90 mins by LC-MS/MS method; assay type: ADME, cell-based, Canis lupus familiaris, Hepatocyte
[9] = Oral bioavailability in Han Wistar rat at 3 mg/kg; assay type: ADME, organism-based; details: in vivo
Method in brief: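 Han Wistar rat PK with 1 mg/kg iv and 3 mg/kg po doses, both in pH3 buffer. Clearance is given in ml/min/kg, Vss in L/kg and t1/2 in h.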

[10] = Clearance in Beagle dog at 1 mg/kg, iv and 2 mg/kg, po; assay type: ADME, organism-based, Canis lupus familiaris; details: in vivo
[11] = Volume of distribution at steady state in Beagle dog at 1 mg/kg, iv and 2 mg/kg, po; assay type: ADME, organism-based, Canis lupus familiaris; details: in vivo, read-out: Vdss
[12] = Half life in Beagle dog at 1 mg/kg, iv and 2 mg/kg, po; assay type: ADME, organism-based, Canis lupus familiaris; details: in vivo
[13] = Oral bioavailability in Beagle dog at 2 mg/kg; assay type: ADME, organism-based, Canis lupus familiaris; details: in vivo
[14] = molecular target: T1, Dipeptidyl peptidase 1 (Rattus norvegicus, UniProt P80067); experiment: Inhibition of rat DPP1 using Gly-Arg-AMC as substrate preincubated for 30 mins followed by substrate addition by fluorometric assay
T1 sequence (P80067 whole entry): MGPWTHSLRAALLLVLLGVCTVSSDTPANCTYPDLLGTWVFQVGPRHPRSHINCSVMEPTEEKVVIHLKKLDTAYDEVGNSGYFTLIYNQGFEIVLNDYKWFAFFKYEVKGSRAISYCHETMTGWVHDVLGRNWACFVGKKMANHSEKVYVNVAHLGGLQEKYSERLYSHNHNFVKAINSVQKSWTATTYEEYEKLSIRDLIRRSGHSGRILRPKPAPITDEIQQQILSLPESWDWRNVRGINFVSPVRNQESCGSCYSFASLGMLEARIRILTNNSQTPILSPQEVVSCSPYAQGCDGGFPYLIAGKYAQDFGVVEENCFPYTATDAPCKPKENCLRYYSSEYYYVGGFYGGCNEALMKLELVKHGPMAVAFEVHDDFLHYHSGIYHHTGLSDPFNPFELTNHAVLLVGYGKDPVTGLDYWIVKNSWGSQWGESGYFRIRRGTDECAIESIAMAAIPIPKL

[15] = molecular target: Cathepsin S (Homo sapiens, UniProt P25774); experiment: Inhibition of human recombinant cathepsin S
Cathepsin S, sequence (P25774 whole entry): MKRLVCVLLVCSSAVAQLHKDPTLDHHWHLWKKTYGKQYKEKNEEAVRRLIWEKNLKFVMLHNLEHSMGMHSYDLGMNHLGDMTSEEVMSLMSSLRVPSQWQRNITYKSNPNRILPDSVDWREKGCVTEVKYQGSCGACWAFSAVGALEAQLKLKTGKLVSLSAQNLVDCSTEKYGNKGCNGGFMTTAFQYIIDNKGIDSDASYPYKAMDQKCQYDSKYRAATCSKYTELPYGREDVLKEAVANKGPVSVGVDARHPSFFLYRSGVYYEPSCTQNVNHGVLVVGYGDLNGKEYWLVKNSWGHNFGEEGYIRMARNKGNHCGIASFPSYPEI

[16] = molecular target: Procathepsin L (Homo sapiens, UniProt P07711); experiment: Inhibition of human recombinant cathepsin L
Procathepsin L, sequence (P07711 whole entry): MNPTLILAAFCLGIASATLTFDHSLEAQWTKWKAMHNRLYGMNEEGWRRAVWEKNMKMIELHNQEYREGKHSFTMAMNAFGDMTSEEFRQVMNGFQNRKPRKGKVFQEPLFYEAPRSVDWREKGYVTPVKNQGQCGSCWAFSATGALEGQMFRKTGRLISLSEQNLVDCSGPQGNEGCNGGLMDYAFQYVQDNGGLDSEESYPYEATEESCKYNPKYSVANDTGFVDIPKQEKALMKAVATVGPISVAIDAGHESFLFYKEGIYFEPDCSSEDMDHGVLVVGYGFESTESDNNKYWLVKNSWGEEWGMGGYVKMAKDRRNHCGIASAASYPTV

[17] = molecular target: Cathepsin B (Homo sapiens, UniProt P07858); experiment: Inhibition of human recombinant cathepsin B
[18] = molecular target: Cathepsin D (Homo sapiens, UniProt P07339); experiment: Inhibition of human recombinant cathepsin D
Cathepsin D, sequence (P07339 65-162 limits assumed): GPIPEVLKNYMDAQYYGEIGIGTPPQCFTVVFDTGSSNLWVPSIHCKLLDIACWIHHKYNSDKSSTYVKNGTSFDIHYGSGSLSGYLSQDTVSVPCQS
Cathepsin D, sequence (P07339 169-412 limits assumed): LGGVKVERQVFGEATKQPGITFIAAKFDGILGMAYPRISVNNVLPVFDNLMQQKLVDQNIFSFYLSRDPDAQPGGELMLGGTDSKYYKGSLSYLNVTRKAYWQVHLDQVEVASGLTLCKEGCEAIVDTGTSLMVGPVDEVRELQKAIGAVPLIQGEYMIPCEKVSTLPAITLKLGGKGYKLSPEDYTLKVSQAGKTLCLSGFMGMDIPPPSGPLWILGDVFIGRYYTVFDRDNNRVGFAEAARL

[19] = molecular target: T2, Cathepsin E (Homo sapiens, UniProt P14091); experiment: Inhibition of human recombinant cathepsin E
T2 sequence (P14091 whole entry): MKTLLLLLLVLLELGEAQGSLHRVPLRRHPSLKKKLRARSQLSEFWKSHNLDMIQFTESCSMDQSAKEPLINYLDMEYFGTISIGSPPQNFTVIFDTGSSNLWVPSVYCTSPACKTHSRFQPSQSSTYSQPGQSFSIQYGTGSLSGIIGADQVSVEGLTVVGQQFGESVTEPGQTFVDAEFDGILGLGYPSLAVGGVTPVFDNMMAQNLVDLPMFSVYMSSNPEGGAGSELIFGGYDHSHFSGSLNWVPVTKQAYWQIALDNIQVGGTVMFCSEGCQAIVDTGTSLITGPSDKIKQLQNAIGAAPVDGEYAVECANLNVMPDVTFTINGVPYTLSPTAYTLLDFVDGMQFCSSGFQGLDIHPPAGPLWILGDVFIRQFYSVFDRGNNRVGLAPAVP

[20] = molecular target: Cathepsin Z (Homo sapiens, UniProt Q9UBR2); experiment: Inhibition of human recombinant cathepsin Z
Cathepsin Z, sequence (Q9UBR2 whole entry): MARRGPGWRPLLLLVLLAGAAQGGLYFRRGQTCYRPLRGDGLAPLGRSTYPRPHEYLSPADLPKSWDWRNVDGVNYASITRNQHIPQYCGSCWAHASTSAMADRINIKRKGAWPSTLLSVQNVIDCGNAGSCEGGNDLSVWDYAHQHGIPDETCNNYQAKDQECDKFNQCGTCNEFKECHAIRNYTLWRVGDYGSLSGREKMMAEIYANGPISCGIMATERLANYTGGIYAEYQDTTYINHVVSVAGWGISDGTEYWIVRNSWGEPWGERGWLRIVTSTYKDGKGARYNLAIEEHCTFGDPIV

[21] = molecular target: T3, Pro-cathepsin H (Homo sapiens, UniProt P09668); experiment: Inhibition of human recombinant cathepsin H
T3 sequence (P09668 whole entry): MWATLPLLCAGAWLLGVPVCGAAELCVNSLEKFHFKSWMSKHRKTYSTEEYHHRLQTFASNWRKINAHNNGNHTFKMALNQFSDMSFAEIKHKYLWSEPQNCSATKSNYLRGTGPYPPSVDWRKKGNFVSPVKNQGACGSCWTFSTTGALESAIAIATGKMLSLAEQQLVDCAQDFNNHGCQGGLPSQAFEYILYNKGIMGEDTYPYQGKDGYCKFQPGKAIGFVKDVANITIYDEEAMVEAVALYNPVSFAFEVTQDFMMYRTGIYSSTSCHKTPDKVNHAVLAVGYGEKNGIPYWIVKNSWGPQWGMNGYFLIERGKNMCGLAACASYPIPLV

[22] = system: Rattus norvegicus; experiment: In vivo inhibition of DPP1 in po dosed naive rat assessed as inactivation of neutrophil elastase in bone marrow cell lysates administered as bid for 8 days; assay type: functional, organism-based
[23] = system: Rattus norvegicus; experiment: In vivo inhibition of DPP1 in po dosed naive rat assessed as inactivation of proteinase 3 in bone marrow cell lysates administered as bid for 8 days; assay type: functional, organism-based
[24] = Intrinsic clearance in human liver microsomes at 1 uM after 5 to 30 mins by LC-MS/MS method; assay type: ADME; details: read-out: CLH
Method in brief: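 Human liver microsome stability, with intrinsic clearance given in µL/min/mg.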

[25] = Intrinsic clearance in rat hepatocytes at 1 uM after 5 to 120 mins by LC-MS/MS method; assay type: ADME, cell-based, Hepatocyte
Method in brief: (§1)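 Hepatocyte intrinsic clearance for rat and dog, given in µL/min/10^6 cells.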

[26] = Intrinsic clearance in dog hepatocytes at 1 uM after 5 to 120 mins by LC-MS/MS method; assay type: ADME, cell-based, Canis lupus familiaris, Hepatocyte; method in brief: as §1
[27] = Apparent permeability across apical to basolateral side in human Caco2 cells at 10 uM after 2 hrs by LC-MS/MS method; assay type: ADME, cell-based; details: Caco-2
Method in brief: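 Caco-2 bidirectional permeability run as P_app, given in cm/s x 10^-6.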

[28] = Oral bioavailability in Sprague-Dawley rat at 3 mg/kg; assay type: ADME, organism-based; details: in vivo
[29] = molecular target: Voltage-gated inwardly rectifying potassium channel KCNH2 (Homo sapiens, UniProt Q12809)
Voltage-gated inwardly rectifying potassium channel KCNH2, sequence (Q12809 whole entry): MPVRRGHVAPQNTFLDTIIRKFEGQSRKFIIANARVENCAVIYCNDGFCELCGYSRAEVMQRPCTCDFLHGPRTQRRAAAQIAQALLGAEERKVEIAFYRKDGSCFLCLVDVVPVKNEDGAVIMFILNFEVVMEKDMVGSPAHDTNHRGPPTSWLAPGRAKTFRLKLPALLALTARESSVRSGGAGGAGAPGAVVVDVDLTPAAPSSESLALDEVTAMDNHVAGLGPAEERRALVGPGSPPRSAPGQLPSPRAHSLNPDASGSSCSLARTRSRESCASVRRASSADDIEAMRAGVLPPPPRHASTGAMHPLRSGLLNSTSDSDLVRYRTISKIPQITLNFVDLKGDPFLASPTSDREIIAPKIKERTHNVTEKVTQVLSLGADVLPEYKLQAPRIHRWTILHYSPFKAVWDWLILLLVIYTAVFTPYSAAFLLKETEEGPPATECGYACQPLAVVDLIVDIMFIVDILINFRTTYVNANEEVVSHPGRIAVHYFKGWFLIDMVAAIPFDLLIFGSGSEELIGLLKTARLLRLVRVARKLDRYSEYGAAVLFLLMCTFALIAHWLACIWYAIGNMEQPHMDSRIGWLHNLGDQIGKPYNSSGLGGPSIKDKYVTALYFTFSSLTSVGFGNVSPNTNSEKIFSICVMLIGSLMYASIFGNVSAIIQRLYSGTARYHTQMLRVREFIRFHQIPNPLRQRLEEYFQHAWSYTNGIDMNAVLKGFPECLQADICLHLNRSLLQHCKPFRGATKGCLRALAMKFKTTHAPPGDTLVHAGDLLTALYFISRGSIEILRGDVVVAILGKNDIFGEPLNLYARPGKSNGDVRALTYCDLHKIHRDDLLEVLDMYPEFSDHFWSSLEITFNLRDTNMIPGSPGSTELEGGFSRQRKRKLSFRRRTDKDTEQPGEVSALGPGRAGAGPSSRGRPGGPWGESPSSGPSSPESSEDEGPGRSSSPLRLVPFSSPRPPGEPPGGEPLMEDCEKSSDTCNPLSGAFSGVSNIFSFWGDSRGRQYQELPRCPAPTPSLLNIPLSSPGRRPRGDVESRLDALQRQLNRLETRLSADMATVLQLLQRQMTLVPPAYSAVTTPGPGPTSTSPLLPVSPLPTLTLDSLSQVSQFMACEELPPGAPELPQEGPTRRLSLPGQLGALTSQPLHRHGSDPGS

## Cn1c(=O)oc2ccc(-c3ccc(C[C@@H](C#N)NC(=O)[C@@H]4CNCCCO4)cc3)cc21 [BRENSOCATIB]
[1]
  microsomal CLint at 1 µM: < 14 µL/min/mg
[2]
  CLH: < 3.5 µL/min/10^6 cells
[3]
  fraction unbound at 6 h, 10 µM: 0.06
[4]
  half-life: > 50 h
[5]
  Papp A→B at 1 h, 10 µM: 9.2 ×10⁻⁶ cm/s
[6]
  Papp B→A at 1 h, 10 µM: 58 ×10⁻⁶ cm/s
[7]
  intrinsic clearance (CLint): < 3.5 µL/min/10^6 cells
[8]
  CLH: < 3.5 µL/min/10^6 cells
[9]
  bioavailability: 75%
[10]
  clearance: 8 mL/min/kg
[11]
  Vd: 11 L/kg
[12]
  half-life: 18 h
[13]
  bioavailability: 92%
[14]
  IC50: 0.02 µM
[15]
  IC50: > 20 µM
[16]
  IC50: > 20 µM
[17]
  IC50: > 20 µM
[18]
  IC50: > 20 µM
[19]
  IC50: > 20 µM
[20]
  IC50: > 20 µM
[21]
  IC50: > 20 µM
[22]
  inhibition: Dose-dependent effect
[23]
  inhibition: Dose-dependent effect
[24]
  microsomal CLint at 1 µM: < 3 µL/min/mg
[25]
  CLH: 1.9 µL/min/1e6 cells
[26]
  CLH: < 1 µL/min/1e6 cells
[27]
  Papp A→B at 2 h, 10 µM: 4 ×10⁻⁶ cm/s
[28]
  bioavailability: 30%
[29]
  IC50: > 33 µM
